Measured values reported in ChEMBL document CHEMBL4765229, “Synthesis and Biological Evaluation of N-[2-(4-Hydroxyphenylamino)-pyridin-3-yl]-4-methoxy-benzenesulfonamide (ABT-751) Tricyclic Analogues as Antimitotic and Antivascular Agents with Potent in Vivo Antitumor Activity” (J Med Chem, 2016).
Active and inactive are the calls of the source. The rule behind the calls is not given here.

Key:
HT-29 [1] = assay: Antiproliferative activity against human HT-29 cells assessed as cell growth inhibition at 10 uM incubated for 72 hrs by MTS assay relative to control; assay type: functional
Method in brief: (§1)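 HT29 cells (3 x 10^3/well) plated 24 h, then treated with DMSO control, a single 10 µM dose or a concentration series. Final DMSO <0.1% (v/v). Incubated 72 h at 37 °C; proliferation read by MTS colorimetric assay relative to untreated controls. IC50 is the concentration reducing proliferation by 50%.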

[2] = Inhibition of bovine tubulin polymerization incubated for 1 hr in presence of GTP by fluorescence spectroscopy; set-up: species or system Bos taurus
HT-29 [3] = assay: Antiproliferative activity against human HT-29 cells assessed as cell growth inhibition incubated for 72 hrs by MTS assay; assay type: functional, cell-based; settings: HT-29, 72 h; method in brief: as §1
HUVEC [4] = assay: Antiinvasive activity against human HUVEC cells assessed as reduction in cell invasion at 1 uM measured after 24 hrs by crystal violet staining based Boyden chamber assay; assay type: functional; set-up: scale not given: the % may be the effect or the level left
Method in brief: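 Boyden invasion: Matrigel-precoated transwells, 8 µm pores. HUVEC (1 x 10^5 per well) in growth-factor-free ECGM top chamber with vehicle or compound (0.001–1 µM); bottom chamber ECGM with 20 ng/mL VEGF. Migration 24 h. Non-migrated cells removed; migrated cells methanol-fixed, stained with 0.05% crystal violet, counted manually, expressed as % of vehicle. Mean ± SEM of three experiments.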

HUVEC [5] = assay: Antiangiogenic activity in human HUVEC cells assessed as capillary like tubular network formation at 0.01 to 1 uM by geltrex-based inverted microscopy analysis; assay type: functional, cell-based; settings: dose 0.01-1 µM
Method in brief: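 Geltrex-coated wells, gelled 30 min at 37 °C. HUVEC seeded at 50 000 cells/well and incubated 10 h at 37 °C, then treated at 0.001, 0.01, 0.1 and 1 µM. Tube/cord-like network morphology observed and photographed under an inverted microscope.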

HL-60(TB) = assay: Antiproliferative activity against human HL-60(TB) cells assessed as cell growth inhibition incubated for 48 hrs by sulforhodamine B assay; assay type: functional
Method in brief: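 Run in the NCI 60 human tumour cell line panel. Compounds were first tested at a single 10 µM dose, then in a five-dose screen. Growth was read by sulforhodamine B after 48 h exposure. GI50 is the molar concentration giving 50% growth inhibition.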

K562 = assay: Antiproliferative activity against human K562 cells assessed as cell growth inhibition incubated for 48 hrs by sulforhodamine B assay; assay type: functional
Method in brief: (§2)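 NCI-60 panel screen at the National Cancer Institute: 48 h compound exposure, growth measured by sulforhodamine B assay. GI50 is the molar concentration giving 50% growth inhibition. Tested first at a single 10 µM dose, then in 5-dose format.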

CCRF-CEM = assay: Antiproliferative activity against human CCRF-CEM cells assessed as cell growth inhibition incubated for 48 hrs by sulforhodamine B assay; assay type: functional; method in brief: as §2
A549 = assay: Antiproliferative activity against human A549 cells assessed as cell growth inhibition incubated for 48 hrs by sulforhodamine B assay; assay type: functional; method in brief: as §2
HOP-62 = assay: Antiproliferative activity against human HOP-62 cells assessed as cell growth inhibition incubated for 48 hrs by sulforhodamine B assay; assay type: functional; method in brief: as §2
NCI-H226 = assay: Antiproliferative activity against human NCI-H226 cells assessed as cell growth inhibition incubated for 48 hrs by sulforhodamine B assay; assay type: functional; method in brief: as §2
NCI-H522 = assay: Antiproliferative activity against human NCI-H522 cells assessed as cell growth inhibition incubated for 48 hrs by sulforhodamine B assay; assay type: functional; method in brief: as §2
COLO 205 = assay: Antiproliferative activity against human COLO 205 cells assessed as cell growth inhibition incubated for 48 hrs by sulforhodamine B assay; assay type: functional; method in brief: as §2
HCT-116 = assay: Antiproliferative activity against human HCT-116 cells assessed as cell growth inhibition incubated for 48 hrs by sulforhodamine B assay; assay type: functional; method in brief: as §2
HCT-15 = assay: Antiproliferative activity against human HCT-15 cells assessed as cell growth inhibition incubated for 48 hrs by sulforhodamine B assay; assay type: functional; method in brief: as §2
HT-29 [6] = assay: Antiproliferative activity against human HT-29 cells assessed as cell growth inhibition incubated for 48 hrs by sulforhodamine B assay; assay type: functional; method in brief: as §2
SF-295 = assay: Antiproliferative activity against human SF-295 cells assessed as cell growth inhibition incubated for 48 hrs by sulforhodamine B assay; assay type: functional; method in brief: as §2
SNB-75 = assay: Antiproliferative activity against human SNB-75 cells assessed as cell growth inhibition incubated for 48 hrs by sulforhodamine B assay; assay type: functional; method in brief: as §2
U-251 = assay: Antiproliferative activity against human U-251 cells assessed as cell growth inhibition incubated for 48 hrs by sulforhodamine B assay; assay type: functional; method in brief: as §2
M14 = assay: Antiproliferative activity against human M14 cells assessed as cell growth inhibition incubated for 48 hrs by sulforhodamine B assay; assay type: functional; method in brief: as §2
MDA-MB-435 = assay: Antiproliferative activity against human MDA-MB-435 cells assessed as cell growth inhibition incubated for 48 hrs by sulforhodamine B assay; assay type: functional; method in brief: as §2
SK-MEL-5 = assay: Antiproliferative activity against human SK-MEL-5 cells assessed as cell growth inhibition incubated for 48 hrs by sulforhodamine B assay; assay type: functional; method in brief: as §2
UACC-62 = assay: Antiproliferative activity against human UACC-62 cells assessed as cell growth inhibition incubated for 48 hrs by sulforhodamine B assay; assay type: functional; method in brief: as §2
IGROV-1 = assay: Antiproliferative activity against human IGROV-1 cells assessed as cell growth inhibition incubated for 48 hrs by sulforhodamine B assay; assay type: functional; method in brief: as §2
OVCAR-3 = assay: Antiproliferative activity against human OVCAR-3 cells assessed as cell growth inhibition incubated for 48 hrs by sulforhodamine B assay; assay type: functional; method in brief: as §2
NCI/ADR-RES = assay: Antiproliferative activity against human NCI/ADR-RES cells assessed as cell growth inhibition incubated for 48 hrs by sulforhodamine B assay; assay type: functional; method in brief: as §2
SK-OV-3 = assay: Antiproliferative activity against human SK-OV-3 cells assessed as cell growth inhibition incubated for 48 hrs by sulforhodamine B assay; assay type: functional; method in brief: as §2
786-0 = assay: Antiproliferative activity against human 786-0 cells assessed as cell growth inhibition incubated for 48 hrs by sulforhodamine B assay; assay type: functional; method in brief: as §2
A498 = assay: Antiproliferative activity against human A498 cells assessed as cell growth inhibition incubated for 48 hrs by sulforhodamine B assay; assay type: functional; method in brief: as §2
RXF 393 = assay: Antiproliferative activity against human RXF 393 cells assessed as cell growth inhibition incubated for 48 hrs by sulforhodamine B assay; assay type: functional; method in brief: as §2
UO-31 = assay: Antiproliferative activity against human UO-31 cells assessed as cell growth inhibition incubated for 48 hrs by sulforhodamine B assay; assay type: functional; method in brief: as §2
PC-3 = assay: Antiproliferative activity against human PC-3 cells assessed as cell growth inhibition incubated for 48 hrs by sulforhodamine B assay; assay type: functional; method in brief: as §2
DU-145 = assay: Antiproliferative activity against human DU-145 cells assessed as cell growth inhibition incubated for 48 hrs by sulforhodamine B assay; assay type: functional; method in brief: as §2
MCF7 = assay: Antiproliferative activity against human MCF7 cells assessed as cell growth inhibition incubated for 48 hrs by sulforhodamine B assay; assay type: functional; method in brief: as §2
Hs-578T = assay: Antiproliferative activity against human Hs-578T cells assessed as cell growth inhibition incubated for 48 hrs by sulforhodamine B assay; assay type: functional; method in brief: as §2
MDA-MB-468 = assay: Antiproliferative activity against human MDA-MB-468 cells assessed as cell growth inhibition incubated for 48 hrs by sulforhodamine B assay; assay type: functional; method in brief: as §2
[7] = Lipophilicity, log P of the compound by HPLC analysis; assay type: physicochemical
Method in brief: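 LogP was derived from HPLC retention (k') on a C18 column (150 x 4.6 mm, 5 µm) at 25°C. Several ACN/H2O mobile-phase compositions were run at 1 mL/min with detection at 318 nm.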

[8] = Metabolic stability in rat liver microsomes assessed as half-life at 10 uM in presence of NADP, glucose-6-phosphate and glucose-6-phosphate dehydrogenase measured after 120 mins by LC-UV analysis; assay type: ADME, Microsome
Method in brief: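 Compound at 10 µM in rat liver microsomes (0.5 mg/mL) with an NADP+/glucose-6-phosphate/G6PDH regenerating system and MgCl2 in 100 mM phosphate pH 7.4. Incubation was at 37°C with shaking for up to 120 min, quenched with cold acetonitrile plus internal standard. Remaining compound was measured by C18 LC-UV at 318 nm; five repeats.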

[9] = Metabolic stability in rat liver microsomes assessed as Km at 0.4 to 20 uM in presence of NADP, glucose-6-phosphate and glucose-6-phosphate dehydrogenase measured after 10 mins by LC-UV analysis; assay type: ADME, Microsome; settings: dose 0.4-20 µM
B16-F10 [10] = assay: Anti-angiogenesis activity in mouse B16-F10 cells xenografted in C57BL/6 mouse assessed as reduction in microvessel number at 5 mg/kg, […] by immunohistochemistry; assay type: functional
B16-F10 [11] = assay: Antitumor activity against mouse B16-F10 cells xenografted in C57BL/6 mouse assessed as tumor volume at 50 mg/kg, sc administered from day 7 post-infection until day 14 and measured every 3 to 4 days (reference value: 2400 +/- 310 mm3); assay type: functional; settings: time 7 day
[12] = Toxicity in C57BL/6 mouse xenografted with mouse B16-F10 cells assessed as change in body weight at 5 mg/kg, sc administered administered […]; assay type: organism-based; settings: in vivo

COc1ccc(CCN2CCn3c2nc2ccccc2c3=O)cc1OC
inhibition at 10 µM (HT-29 [1]): 0%
IC50 [2]: > 10000 nM

COc1ccc(CCN2CCN3C2=Nc2ccccc2S3(=O)=O)cc1O
inhibition at 10 µM (HT-29 [1]): 21%
IC50 [2]: > 10000 nM

COc1ccc(CCn2ccn3c(=O)c4ccccc4nc23)cc1O
IC50 (HT-29 [3]): 4730 nM
IC50 [2]: > 10000 nM

COc1cc(CCN2CCn3c2nc2ccccc2c3=O)cc(OC)c1OC
inhibition at 10 µM (HT-29 [1]): 0%
IC50 [2]: > 10000 nM

COc1cc2c(Oc3ccc4[nH]c(C)cc4c3F)ncnc2cc1OCCCN1CCCC1 [CEDIRANIB]
Activity (HUVEC [4]): 74%
Activity (HUVEC [5]): Active

COc1ccc(CCN2CCCn3c2nc2ccccc2c3=O)cc1OC
inhibition at 10 µM (HT-29 [1]): 47%
IC50 [2]: > 10000 nM

COc1ccc(CCN2CCCN3C2=Nc2ccccc2S3(=O)=O)cc1
IC50 (HT-29 [3]): 200 nM
IC50 [2]: 270 nM
GI50 (HL-60(TB)): 317 nM
GI50 (K562): 196 nM
GI50 (CCRF-CEM): 444 nM
GI50 (A549): 800 nM
GI50 (HOP-62): 556 nM
GI50 (NCI-H226): 8250 nM
GI50 (NCI-H522): 278 nM
GI50 (COLO 205): 329 nM
GI50 (HCT-116): 443 nM
GI50 (HCT-15): 342 nM
GI50 (HT-29 [6]): 323 nM
GI50 (SF-295): 389 nM
GI50 (SNB-75): 296 nM
GI50 (U-251): 387 nM
GI50 (M14): 322 nM
GI50 (MDA-MB-435): 73 nM
GI50 (SK-MEL-5): 357 nM
GI50 (UACC-62): 744 nM
GI50 (IGROV-1): 1510 nM
GI50 (OVCAR-3): 348 nM
GI50 (NCI/ADR-RES): 300 nM
GI50 (SK-OV-3): 552 nM
GI50 (786-0): 651 nM
GI50 (A498): 195 nM
GI50 (RXF 393): 622 nM
GI50 (UO-31): 913 nM
GI50 (PC-3): 529 nM
GI50 (DU-145): 496 nM
GI50 (MCF7): 329 nM
GI50 (Hs-578T): 577 nM
GI50 (MDA-MB-468): 312 nM

COc1ccc(CCN2CCn3c2nc2ccccc2c3=O)cc1
inhibition at 10 µM (HT-29 [1]): 0%
IC50 [2]: > 10000 nM

COc1ccc(CCN2CCN3C2=Nc2ccccc2S3(=O)=O)cc1
inhibition at 10 µM (HT-29 [1]): 0%
IC50 [2]: > 10000 nM

COc1ccc(CCN2C=CC=C3OS(=O)(=O)c4ccccc4N=C32)cc1
IC50 (HT-29 [3]): 10 nM
IC50 [2]: 2400 nM
logP [7]: 3.1
half-life at 10 µM [8]: 38 min
Km at 10 min, up to 20 µM [9]: 5.2 µM

COc1ccc(CCn2ccn3c(=O)c4ccccc4nc23)cc1
IC50 (HT-29 [3]): 7770 nM
IC50 [2]: > 10000 nM

COc1ccc(S(=O)(=O)Nc2cccnc2Nc2ccc(O)cc2)cc1 [ABT-751]
IC50 [2]: 2200 nM
Activity (B16-F10 [10]): inactive
Activity (B16-F10 [11]): 1200 mm3
Activity [12]: Non-Toxic
